Laboratory results published in ChEMBL document CHEMBL3271988, “Nitrogen analogues of 1,4-benzoquinones. Activities against the ascitic sarcoma 180 of mice” (J Med Chem, 1978).
The source made the active and inactive calls. The calls are words filed in the database; no cut-off is given here.

Experiments:
Sarcoma-180 [1] = assay: Antitumor activity against mouse Sarcoma 180 cells allografted in Swiss mouse assessed as survival time at 20 mg/kg, ip three doses were given at 24 hrs interval starting 24 hrs after allograft injection relative to control; format: functional; details: route intraperitoneal
Method in brief: (§1)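 Swiss mice inoculated ip with 10^6 ascitic sarcoma 180 cells. Compound given ip daily ×3 at 24-h intervals, starting 24 h after inoculation. Controls received isotonic saline on the same schedule; 6 mice per group. Mice alive at 60 days counted as 60 days in mean survival (±SD).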

Sarcoma-180 [2] = assay: Antitumor activity against mouse Sarcoma 180 cells allografted in Swiss mouse at 20 mg/kg, ip three doses were given at 24 hrs interval starting 24 hrs after allograft injection relative to control; format: functional; details: route intraperitoneal
Method in brief: (§2)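 Swiss mice received 10^6 ascitic sarcoma 180 cells ip, then three ip doses 24 h apart starting at 24 h. Controls got isotonic salt solution on the same schedule. T/C% is mean survival time of treated over controls (6 mice per group).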

Sarcoma-180 [3] = assay: Antitumor activity against mouse Sarcoma 180 cells allografted in Swiss mouse assessed as weight gain at 20 mg/kg, ip three doses were given at 24 hrs interval starting 24 hrs after allograft injection measured after 3 days relative to control; format: functional; details: route intraperitoneal
Method in brief: (§3)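 Ascitic sarcoma 180 model in Swiss mice: 10^6 cells ip, then three ip doses at 24-h intervals beginning 24 h later. Mice were weighed 1 day after cell injection and again 3 days later (24 h after the third dose). Percent weight gain of treated mice was compared with saline-treated controls on the same schedule.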

[4] = Acute toxicity in single ip dosed Swiss mouse assessed as death up to 5 days; format: organism-based; details: in vivo
Method in brief: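 Male Swiss mice given one ip dose. LD50 taken as the single dose killing 50% of animals within 5 days.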

Sarcoma-180 [5] = assay: Antitumor activity against mouse Sarcoma 180 cells allografted in Swiss mouse assessed as survival at 20 mg/kg, ip three doses were given at 24 hrs interval starting 24 hrs after allograft injection measured after 5 days; format: functional, organism-based; design: dose 20 mg/kg
Method in brief: (§4)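 Swiss mice were injected ip with 10^6 ascitic sarcoma 180 cells. Three daily ip doses followed, the first 24 h after cell injection. The read-out was the number of mice surviving at 5 days, out of 6 treated.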

Sarcoma-180 [6] = assay: Antitumor activity against mouse Sarcoma 180 cells allografted in Swiss mouse assessed as cure at 20 mg/kg, ip three doses were given at 24 hrs interval starting 24 hrs after allograft injection measured after 60 days; format: functional, organism-based; design: dose 20 mg/kg
Method in brief: (§5)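 Swiss mice given 10^6 ascitic sarcoma 180 cells ip. Starting 24 h later, three ip doses were given 24 h apart. Controls got isotonic salt solution on the same schedule. A cure was a mouse alive with no evidence of cancer cells 60 days after cell injection, reported per 6 mice.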

[7] = Redox potential of the compound in alcohol-water solution; details: buffer
Sarcoma-180 [8] = assay: Antitumor activity against mouse Sarcoma 180 cells allografted in Swiss mouse assessed as survival time at 10 mg/kg, ip three doses were given at 24 hrs interval starting 24 hrs after allograft injection relative to control; format: functional; details: route intraperitoneal; method in brief: as §1
Sarcoma-180 [9] = assay: Antitumor activity against mouse Sarcoma 180 cells allografted in Swiss mouse at 10 mg/kg, ip three doses were given at 24 hrs interval starting 24 hrs after allograft injection relative to control; format: functional; details: route intraperitoneal; method in brief: as §2
Sarcoma-180 [10] = assay: Antitumor activity against mouse Sarcoma 180 cells allografted in Swiss mouse assessed as weight gain at 10 mg/kg, ip three doses were given at 24 hrs interval starting 24 hrs after allograft injection measured after 3 days relative to control; format: functional; details: route intraperitoneal; method in brief: as §3
[11] = Half life of the compound in water at pH 7 at 25 degC by spectrophotometry; format: physicochemical
Method in brief: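 Compound dissolved in absolute ethanol, then diluted into 0.01 M Tris buffer brought to pH 7 with HCl, 25 °C. Absorbance at λmax followed over hours or days; log absorbance vs time fitted by least squares, rate constant and half-time taken from the slope.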

Sarcoma-180 [12] = assay: Antitumor activity against mouse Sarcoma 180 cells allografted in Swiss mouse assessed as survival at 10 mg/kg, ip three doses were given at 24 hrs interval starting 24 hrs after allograft injection measured after 5 days; format: functional, organism-based; design: dose 10 mg/kg; method in brief: as §4
Sarcoma-180 [13] = assay: Antitumor activity against mouse Sarcoma 180 cells allografted in Swiss mouse assessed as cure at 10 mg/kg, ip three doses were given at 24 hrs interval starting 24 hrs after allograft injection measured after 60 days; format: functional, organism-based; design: dose 10 mg/kg; method in brief: as §5
Sarcoma-180 [14] = assay: Antitumor activity against mouse Sarcoma 180 cells allografted in Swiss mouse assessed as survival time at 3 mg/kg, ip three doses were given at 24 hrs interval starting 24 hrs after allograft injection relative to control; format: functional; details: route intraperitoneal; method in brief: as §1
Sarcoma-180 [15] = assay: Antitumor activity against mouse Sarcoma 180 cells allografted in Swiss mouse at 3 mg/kg, ip three doses were given at 24 hrs interval starting 24 hrs after allograft injection relative to control; format: functional; details: route intraperitoneal; method in brief: as §2
Sarcoma-180 [16] = assay: Antitumor activity against mouse Sarcoma 180 cells allografted in Swiss mouse assessed as survival at 3 mg/kg, ip three doses were given at 24 hrs interval starting 24 hrs after allograft injection measured after 5 days; format: functional, organism-based; design: dose 3 mg/kg; method in brief: as §4
Sarcoma-180 [17] = assay: Antitumor activity against mouse Sarcoma 180 cells allografted in Swiss mouse assessed as weight gain at 3 mg/kg, ip three doses were given at 24 hrs interval starting 24 hrs after allograft injection measured after 3 days relative to control; format: functional; details: route intraperitoneal; method in brief: as §3
Sarcoma-180 [18] = assay: Antitumor activity against mouse Sarcoma 180 cells allografted in Swiss mouse assessed as survival time at 15 mg/kg, ip three doses were given at 24 hrs interval starting 24 hrs after allograft injection relative to control; format: functional; details: route intraperitoneal; method in brief: as §1
Sarcoma-180 [19] = assay: Antitumor activity against mouse Sarcoma 180 cells allografted in Swiss mouse at 15 mg/kg, ip three doses were given at 24 hrs interval starting 24 hrs after allograft injection relative to control; format: functional; details: route intraperitoneal; method in brief: as §2
Sarcoma-180 [20] = assay: Antitumor activity against mouse Sarcoma 180 cells allografted in Swiss mouse assessed as survival at 15 mg/kg, ip three doses were given at 24 hrs interval starting 24 hrs after allograft injection measured after 5 days; format: functional, organism-based; design: dose 15 mg/kg; method in brief: as §4
Sarcoma-180 [21] = assay: Antitumor activity against mouse Sarcoma 180 cells allografted in Swiss mouse assessed as weight gain at 15 mg/kg, ip three doses were given at 24 hrs interval starting 24 hrs after allograft injection measured after 3 days relative to control; format: functional; details: route intraperitoneal; method in brief: as §3
Sarcoma-180 [22] = assay: Antitumor activity against mouse Sarcoma 180 cells allografted in Swiss mouse assessed as cure at 15 mg/kg, ip three doses were given at 24 hrs interval starting 24 hrs after allograft injection measured after 60 days; format: functional, organism-based; design: dose 15 mg/kg; method in brief: as §5
Sarcoma-180 [23] = assay: Antitumor activity against mouse Sarcoma 180 cells allografted in Swiss mouse assessed as survival time at 150 mg/kg, ip three doses were given at 24 hrs interval starting 24 hrs after allograft injection relative to control; format: functional; details: route intraperitoneal; method in brief: as §1
Sarcoma-180 [24] = assay: Antitumor activity against mouse Sarcoma 180 cells allografted in Swiss mouse at 150 mg/kg, ip three doses were given at 24 hrs interval starting 24 hrs after allograft injection relative to control; format: functional; details: route intraperitoneal; method in brief: as §2
Sarcoma-180 [25] = assay: Antitumor activity against mouse Sarcoma 180 cells allografted in Swiss mouse assessed as survival at 150 mg/kg, ip three doses were given at 24 hrs interval starting 24 hrs after allograft injection measured after 5 days; format: functional, organism-based; design: dose 150 mg/kg; method in brief: as §4
Sarcoma-180 [26] = assay: Antitumor activity against mouse Sarcoma 180 cells allografted in Swiss mouse assessed as weight gain at 150 mg/kg, ip three doses were given at 24 hrs interval starting 24 hrs after allograft injection measured after 3 days relative to control; format: functional; details: route intraperitoneal; method in brief: as §3
Sarcoma-180 [27] = assay: Antitumor activity against mouse Sarcoma 180 cells allografted in Swiss mouse assessed as cure at 150 mg/kg, ip three doses were given at 24 hrs interval starting 24 hrs after allograft injection measured after 60 days; format: functional, organism-based; design: dose 150 mg/kg; method in brief: as §5
Sarcoma-180 [28] = assay: Antitumor activity against mouse Sarcoma 180 cells allografted in Swiss mouse assessed as survival time at 60 mg/kg, ip three doses were given at 24 hrs interval starting 24 hrs after allograft injection relative to control; format: functional; details: route intraperitoneal; method in brief: as §1
Sarcoma-180 [29] = assay: Antitumor activity against mouse Sarcoma 180 cells allografted in Swiss mouse at 60 mg/kg, ip three doses were given at 24 hrs interval starting 24 hrs after allograft injection relative to control; format: functional; details: route intraperitoneal; method in brief: as §2
Sarcoma-180 [30] = assay: Antitumor activity against mouse Sarcoma 180 cells allografted in Swiss mouse assessed as survival at 60 mg/kg, ip three doses were given at 24 hrs interval starting 24 hrs after allograft injection measured after 5 days; format: functional, organism-based; design: dose 60 mg/kg; method in brief: as §4
Sarcoma-180 [31] = assay: Antitumor activity against mouse Sarcoma 180 cells allografted in Swiss mouse assessed as weight gain at 60 mg/kg, ip three doses were given at 24 hrs interval starting 24 hrs after allograft injection measured after 3 days relative to control; format: functional; details: route intraperitoneal; method in brief: as §3
Sarcoma-180 [32] = assay: Antitumor activity against mouse Sarcoma 180 cells allografted in Swiss mouse assessed as cure at 60 mg/kg, ip three doses were given at 24 hrs interval starting 24 hrs after allograft injection measured after 60 days; format: functional, organism-based; design: dose 60 mg/kg; method in brief: as §5

SMILES: CC(=O)Oc1ccc(N=C2C=CC(=O)C=C2)cc1
- Survival (Sarcoma-180 [1]): 19.2 days
- T/C (Sarcoma-180 [2]): 130%
- Activity (Sarcoma-180 [3]): -1.5%
- LD50 at 120 h [4]: 90 mg/kg
- Activity (Sarcoma-180 [5]): Active
- Activity (Sarcoma-180 [6]): inactive
- Redox potential [7]: 0.633 V

SMILES: O=C1C(Cl)=CC(=NCl)C=C1Cl
- Survival (Sarcoma-180 [8]): 25.3 days
- T/C (Sarcoma-180 [9]): 220%
- Activity (Sarcoma-180 [10]): -14.2%
- half-life [11]: 40 h
- LD50 at 120 h [4]: 20 mg/kg
- Activity (Sarcoma-180 [12]): Active
- Activity (Sarcoma-180 [13]): inactive
- Redox potential [7]: 0.659 V

SMILES: CC(=O)NC1=C/C(=N\c2ccc(N(C)C)cc2)C=CC1=O
- Survival (Sarcoma-180 [14]): 26.8 days
- T/C (Sarcoma-180 [15]): 194%
- LD50 at 120 h [4]: 70 mg/kg
- Activity (Sarcoma-180 [16]): Active
- Activity (Sarcoma-180 [17]): 4.3%
- Redox potential [7]: 0.58 V

SMILES: O=C1C=CC(=NBr)C=C1
- Survival (Sarcoma-180 [18]): 15.5 days
- T/C (Sarcoma-180 [19]): 145%
- LD50 at 120 h [4]: 40 mg/kg
- Activity (Sarcoma-180 [20]): Active
- Activity (Sarcoma-180 [21]): -3.8%
- Activity (Sarcoma-180 [22]): inactive
- Redox potential [7]: 0.518 V

SMILES: O=C1C=C/C(=N/O)C(Br)=C1
- Survival (Sarcoma-180 [23]): 18.2 days
- T/C (Sarcoma-180 [24]): 158%
- LD50 at 120 h [4]: 1090 mg/kg
- Activity (Sarcoma-180 [25]): Active
- Activity (Sarcoma-180 [26]): 6.4%
- Activity (Sarcoma-180 [27]): inactive
- Redox potential [7]: 0.532 V

SMILES: COC1=C/C(=N\O)C=CC1=O
- Survival (Sarcoma-180 [28]): 18.5 days
- T/C (Sarcoma-180 [29]): 173%
- half-life [11]: 298 h
- LD50 at 120 h [4]: 120 mg/kg
- Activity (Sarcoma-180 [30]): Active
- Activity (Sarcoma-180 [31]): 1.9%
- Activity (Sarcoma-180 [32]): inactive
- Redox potential [7]: 0.521 V
